Data: ChEMBL document CHEMBL1914324, “Discovery of novel spirocyclic inhibitors of fatty acid amide hydrolase (FAAH). Part 2. Discovery of 7-azaspiro[3.5]nonane urea PF-04862853, an orally efficacious inhibitor of fatty acid amide hydrolase (FAAH) for pain” (Bioorg Med Chem Lett, 2011)
Activity calls are given as the source filed them.

Experiments:
[1] = Genotoxicity in micronucleus
[2] = Oral bioavailability in rat CFA model at 3 mg/kg; format: ADME, organism-based; conditions: in vivo
Rattus norvegicus [3] = assay: Inhibition of FAAH in orally dosed rat CFA model assessed as elevation of […]anandamide concentration in brain after 4 hrs; format: functional, organism-based
[4] = molecular target: T1, Fatty-acid amide hydrolase 1 (Rattus norvegicus) (UniProt P97612); assay: Ratio of Kinact to Ki for rat FAAH activity
T1 sequence (whole entry): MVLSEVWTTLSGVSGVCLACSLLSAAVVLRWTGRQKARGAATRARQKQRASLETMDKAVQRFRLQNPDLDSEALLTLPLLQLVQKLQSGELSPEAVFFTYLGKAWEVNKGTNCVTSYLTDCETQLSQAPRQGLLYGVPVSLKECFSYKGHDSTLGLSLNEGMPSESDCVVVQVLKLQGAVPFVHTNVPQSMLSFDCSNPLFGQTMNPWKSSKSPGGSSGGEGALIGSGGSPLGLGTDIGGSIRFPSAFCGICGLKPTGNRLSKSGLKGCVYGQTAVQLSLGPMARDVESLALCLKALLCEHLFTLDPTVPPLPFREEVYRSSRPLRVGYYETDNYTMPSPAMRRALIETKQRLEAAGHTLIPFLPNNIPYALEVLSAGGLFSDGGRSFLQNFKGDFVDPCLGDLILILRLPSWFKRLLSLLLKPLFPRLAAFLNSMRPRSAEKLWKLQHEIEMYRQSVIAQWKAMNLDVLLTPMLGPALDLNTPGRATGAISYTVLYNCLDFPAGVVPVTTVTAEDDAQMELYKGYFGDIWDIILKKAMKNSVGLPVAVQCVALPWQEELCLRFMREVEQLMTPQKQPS
In short: (§1)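 kinact/Ki determined against human and rat FAAH. Each value is the average of at least two independent determinations.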

Rattus norvegicus [5] = assay: Volume of distribution at steady state in rat CFA model at 3 mg/kg, po; format: ADME, organism-based; design: dose 3 mg/kg, route oral; conditions: in vivo
[6] = Inhibition of cytochrome P450; format: ADME
[7] = Volume of distribution at steady state in dog; format: ADME, organism-based, Canis lupus familiaris; conditions: in vivo, read-out: Vdss
Rattus norvegicus [8] = species on record: Rattus norvegicus; assay: Antiinflammatory activity against rat CFA model assessed as minimum effective dose after 4 hrs; format: functional; conditions: read-out: MED
In short: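 CFA inflammatory pain model in rats given compound orally. Paw withdrawal threshold assessed with von Frey filaments 4 h post dose. N = 8 animals/group; significance versus vehicle by ANOVA/Dunnett's (p <0.05). Minimum efficacious dose defined as exposure giving >95% FAAH inhibition.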

Rattus norvegicus [9] = assay: Inhibition of FAAH in rat CFA model leukocytes assessed as residual activity using 3H-anandamide as substrate at 0.3 mg/kg, po after 4 hrs; format: functional, organism-based; design: dose 0.3 mg/kg
In short: (§2)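 Rats with CFA-induced inflammatory pain dosed orally. Brain tissue and leukocytes collected 4 h post dose. Residual FAAH activity measured with 3H-anandamide as substrate. n = 4 animals/group. PK, biomarker and behavioural samples taken from the same animals.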

[10] = molecular target: T2, Fatty-acid amide hydrolase 1 (Homo sapiens) (UniProt O00519); assay: Ratio of Kinact to Ki for human FAAH activity; in short: as §1
T2 sequence (whole entry): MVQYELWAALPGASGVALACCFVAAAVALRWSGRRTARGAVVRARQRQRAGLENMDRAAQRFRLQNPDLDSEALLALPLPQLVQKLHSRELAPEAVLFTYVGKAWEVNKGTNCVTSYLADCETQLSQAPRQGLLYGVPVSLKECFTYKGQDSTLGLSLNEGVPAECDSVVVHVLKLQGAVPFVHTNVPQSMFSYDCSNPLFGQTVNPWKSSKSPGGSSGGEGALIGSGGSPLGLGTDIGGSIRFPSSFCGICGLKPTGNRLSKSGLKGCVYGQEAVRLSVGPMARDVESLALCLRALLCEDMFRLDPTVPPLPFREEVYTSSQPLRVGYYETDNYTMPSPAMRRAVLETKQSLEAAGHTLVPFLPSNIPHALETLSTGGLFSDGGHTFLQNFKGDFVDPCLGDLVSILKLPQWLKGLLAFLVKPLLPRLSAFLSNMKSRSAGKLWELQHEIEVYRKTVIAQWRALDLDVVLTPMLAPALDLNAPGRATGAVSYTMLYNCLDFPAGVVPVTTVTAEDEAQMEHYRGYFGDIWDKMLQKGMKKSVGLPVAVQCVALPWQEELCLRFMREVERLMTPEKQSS

[11] = molecular target: T2, Fatty-acid amide hydrolase 1 (Homo sapiens); assay: Inhibition of FAAH in human brain membrane using rhodamine-tagged fluorophosphonate probe at 100 uM by competitive activity-based protein profiling method; format: cell membranes
In short: (§3)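 Competitive activity-based protein profiling against >200 human serine hydrolases, FAAH included. Compound tested at 100 µM in human brain membrane and soluble liver proteomes. Residual hydrolase activity labelled with a rhodamine-tagged fluorophosphonate probe.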

[12] = Oral bioavailability in dog; format: ADME, organism-based, Canis lupus familiaris; conditions: in vivo
Rattus norvegicus [13] = assay: Inhibition of FAAH in rat CFA model at 3 mg/kg, po after 3 hrs; format: functional
Rattus norvegicus [14] = assay: Inhibition of FAAH in orally dosed rat CFA model assessed as elevation of […]anandamide concentration in plasma after 4 hrs; format: functional, organism-based
[15] = molecular target: T2, Fatty-acid amide hydrolase 1 (Homo sapiens); assay: Inhibition of FAAH in human liver proteomes using rhodamine-tagged fluorophosphonate probe at 100 uM by competitive activity-based protein profiling method; in short: as §3
[16] = Plasma concentration in rat CFA model at 3 mg/kg, po after 4 hrs; format: ADME, organism-based; design: dose 3 mg/kg, route oral
In short: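 CFA rats given compound orally; plasma sampled 4 h post dose. Compound levels determined by LC/MS. n = 4 animals/group.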

[17] = Half life in dog; format: ADME, organism-based, Canis lupus familiaris; conditions: in vivo
Rattus norvegicus [18] = assay: Inhibition of FAAH in rat CFA model brain isolates assessed as residual activity using 3H-anandamide as substrate at 0.3 mg/kg, po after 4 hrs; format: functional, organism-based; design: dose 0.3 mg/kg; in short: as §2
[19] = molecular target: T3, Voltage-gated inwardly rectifying potassium channel KCNH2 (Homo sapiens, UniProt Q12809); assay: Inhibition of human ERG
[20] = molecular target: T3, Voltage-gated inwardly rectifying potassium channel KCNH2; assay: Displacement of dofetilide from ERG
Salmonella typhimurium = assay: Mutagenic activity in Salmonella Typhimurium by Ames test; format: toxicity, organism-based; conditions: salmonella enterica subsp. enterica serovar typhimurium
[21] = Clearance in rat CFA model at 3 mg/kg, po; format: ADME, organism-based; design: dose 3 mg/kg, route oral; conditions: in vivo
In short: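 Rats in the CFA model screened at a single oral dose of 3 mpk. Plasma compound concentrations determined, including at 24 h. Clearance estimated from the 3 h and 24 h time points.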

[22] = Clearance in dog; format: ADME, organism-based, Canis lupus familiaris; conditions: in vivo
[23] = Half life in rat CFA model at 3 mg/kg, po; format: ADME, organism-based; design: dose 3 mg/kg, route oral; conditions: in vivo

T3 sequence (Q12809 whole entry): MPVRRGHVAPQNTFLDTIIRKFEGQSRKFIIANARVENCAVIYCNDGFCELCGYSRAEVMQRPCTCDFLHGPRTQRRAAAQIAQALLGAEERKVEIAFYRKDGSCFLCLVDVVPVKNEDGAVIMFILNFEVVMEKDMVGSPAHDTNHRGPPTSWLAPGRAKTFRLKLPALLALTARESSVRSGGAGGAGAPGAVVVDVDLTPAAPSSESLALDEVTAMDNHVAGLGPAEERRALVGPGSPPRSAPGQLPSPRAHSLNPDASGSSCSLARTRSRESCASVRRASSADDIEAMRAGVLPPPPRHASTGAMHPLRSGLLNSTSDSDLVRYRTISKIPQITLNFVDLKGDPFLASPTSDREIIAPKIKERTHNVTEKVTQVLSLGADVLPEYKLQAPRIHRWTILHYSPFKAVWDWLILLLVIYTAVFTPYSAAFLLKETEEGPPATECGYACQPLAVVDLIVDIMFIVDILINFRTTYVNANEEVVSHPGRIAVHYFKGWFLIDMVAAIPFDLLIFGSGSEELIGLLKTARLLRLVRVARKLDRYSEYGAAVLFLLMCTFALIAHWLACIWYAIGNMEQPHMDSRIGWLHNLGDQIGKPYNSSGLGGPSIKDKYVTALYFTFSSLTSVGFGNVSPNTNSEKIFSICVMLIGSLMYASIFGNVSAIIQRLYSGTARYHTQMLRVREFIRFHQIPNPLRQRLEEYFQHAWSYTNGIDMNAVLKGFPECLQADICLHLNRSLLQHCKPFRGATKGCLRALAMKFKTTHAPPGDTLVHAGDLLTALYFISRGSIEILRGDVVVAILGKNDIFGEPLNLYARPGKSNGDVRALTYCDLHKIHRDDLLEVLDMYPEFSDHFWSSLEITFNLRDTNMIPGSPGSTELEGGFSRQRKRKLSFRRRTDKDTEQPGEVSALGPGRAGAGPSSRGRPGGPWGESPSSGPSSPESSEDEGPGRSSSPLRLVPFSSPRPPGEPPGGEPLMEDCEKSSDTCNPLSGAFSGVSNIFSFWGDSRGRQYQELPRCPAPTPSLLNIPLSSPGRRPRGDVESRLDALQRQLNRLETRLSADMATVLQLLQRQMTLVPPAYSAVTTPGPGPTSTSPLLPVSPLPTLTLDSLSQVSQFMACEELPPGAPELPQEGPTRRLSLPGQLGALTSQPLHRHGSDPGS

bioavailability [2]: 53% | Ratio [4]: 5820 M⁻¹ s⁻¹ | Vdss (Rattus norvegicus [5]): 3.4 L/kg | inhibition (INH) [6]: Not Active | Vd [7]: 5 L/kg | Ratio [10]: 4190 M⁻¹ s⁻¹ | inhibition [11]: Active | bioavailability [12]: 33% | inhibition [15]: Active | concentration at 4 h [16]: 0.459 µM | half-life [17]: 7.8 h | CL/F [21]: 0.51 L/h/kg | clearance [22]: 0.666 L/h/kg | half-life [23]: 7.1 h
Compound: Cc1noc(NC(=O)N2CCC3(CC2)CC(c2ccc(F)c(Cl)c2)C3)c1C
Activity [1]: Non-toxic | inhibition (Rattus norvegicus [3]): Dose-dependent effect | minimal effective dose (Rattus norvegicus [8]): 0.3 mg/kg | inhibition (Rattus norvegicus [9]): Active | activity call (active/not active) (Rattus norvegicus [13]): Active | minimal effective dose (Rattus norvegicus [13]; read-out: MED): 0.3 mg/kg | inhibition (Rattus norvegicus [14]): Dose-dependent effect | inhibition (Rattus norvegicus [18]): Active | inhibition (INH) [19]: Not Active | inhibition (INH) [20]: Not Active | Activity (Salmonella typhimurium): Non-toxic
